Laboratory results reported in ChEMBL document CHEMBL2150931, “Design, synthesis, and biological activity of a novel series of human sirtuin-2-selective inhibitors” (J Med Chem, 2012).
pIC50: −log10 of the molar value.

What was measured:
[1] = target: T1, NAD-dependent protein deacetylase sirtuin-2 (Homo sapiens, UniProt Q8IXJ6); experiment: Inhibition of human recombinant SIRT2 using Fluor de Lys-SIRT as substrate incubated for 60 mins prior to substrate addition measured after 60 mins by fluorimetric analysis
T1 sequence (Q8IXJ6 whole entry): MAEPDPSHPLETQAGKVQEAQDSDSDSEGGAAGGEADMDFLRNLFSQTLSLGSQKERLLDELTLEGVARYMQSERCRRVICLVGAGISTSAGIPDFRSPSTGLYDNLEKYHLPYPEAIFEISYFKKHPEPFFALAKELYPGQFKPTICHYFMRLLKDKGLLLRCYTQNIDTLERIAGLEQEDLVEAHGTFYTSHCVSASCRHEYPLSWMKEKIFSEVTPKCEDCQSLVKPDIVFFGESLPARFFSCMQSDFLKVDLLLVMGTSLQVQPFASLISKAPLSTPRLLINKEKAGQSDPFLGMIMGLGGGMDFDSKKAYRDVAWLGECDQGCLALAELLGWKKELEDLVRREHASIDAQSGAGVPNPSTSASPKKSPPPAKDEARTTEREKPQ
Method in brief: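 Human recombinant SIRT2 preincubated with 1 mM NAD⁺ and serial compound dilutions for 60 min at 37 °C, then 25 μM Fluor de Lys-SIRT substrate added. Reaction stopped at 60 min with Developer II containing nicotinamide. Fluorescence read 45 min later at ex 360/em 460 nm. % inhibition taken against control wells. IC₅₀ obtained by regression of log[Inh] vs logit % inhibition; means of ≥3 experiments.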

[2] = target: T2, NAD-dependent protein deacetylase sirtuin-3, mitochondrial (Homo sapiens, UniProt Q9NTG7); experiment: Inhibition of human recombinant SIRT3 using Fluor de Lys-SIRT as substrate incubated for 60 mins prior to substrate addition measured after 60 mins by fluorimetric analysis
T2 sequence (Q9NTG7 whole entry): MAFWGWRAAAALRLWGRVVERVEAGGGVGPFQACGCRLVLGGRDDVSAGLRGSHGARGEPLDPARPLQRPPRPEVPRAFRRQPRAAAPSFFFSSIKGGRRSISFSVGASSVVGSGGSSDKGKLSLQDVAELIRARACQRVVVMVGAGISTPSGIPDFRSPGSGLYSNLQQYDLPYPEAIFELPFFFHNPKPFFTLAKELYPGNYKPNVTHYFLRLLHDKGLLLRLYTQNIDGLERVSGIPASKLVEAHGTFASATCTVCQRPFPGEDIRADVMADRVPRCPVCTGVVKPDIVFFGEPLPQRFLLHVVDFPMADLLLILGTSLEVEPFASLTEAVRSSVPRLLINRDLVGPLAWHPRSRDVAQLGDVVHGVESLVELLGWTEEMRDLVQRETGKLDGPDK

[3] = target: T3, NAD-dependent protein deacetylase sirtuin-2 (Homo sapiens) (UniProt Q8IXJ6); experiment: Binding affinity to recombinant SIRT2 by surface plasmon resonance assay
T3 sequence (whole entry): T1 sequence (Q8IXJ6 whole entry)

[4] = target: T3, NAD-dependent protein deacetylase sirtuin-2 (Homo sapiens); experiment: Inhibition of SIRT2 in human HCT116 cells assessed as increase in acetylated alpha-tubulin after 8 hrs by Western blot analysis; assay type: cell-based; settings: HCT-116
Method in brief: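 HCT116 cells grown in McCoy's 5A with 10% FBS. 5×10⁵ cells exposed 8 h to compound at 1 or 10 μM, alongside 20 μM etoposide. SDS lysates equalized by Bradford assay and run on 15% SDS-PAGE, then blotted onto nitrocellulose. Blots probed overnight at 4 °C for acetyl-p53, p53, acetyl-α-tubulin and α-tubulin, and detected by ECL. Signal given as acetylated/total protein ratio.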

Histone deacetylase 1 = Histone deacetylase 1 (Homo sapiens, UniProt Q13547); experiment: Inhibition of HDAC1
Histone deacetylase 2 = Histone deacetylase 2 (Homo sapiens, UniProt Q92769); experiment: Inhibition of HDAC2
Histone deacetylase 3 = Histone deacetylase 3 (Homo sapiens, UniProt O15379); experiment: Inhibition of HDAC3
Histone deacetylase 5 = Histone deacetylase 5 (Homo sapiens, UniProt Q9UQL6); experiment: Inhibition of HDAC5
Histone deacetylase 7 = target: T4, Histone deacetylase 7 (Homo sapiens, UniProt Q8WUI4); experiment: Inhibition of HDAC7
T4 sequence (Q8WUI4 whole entry): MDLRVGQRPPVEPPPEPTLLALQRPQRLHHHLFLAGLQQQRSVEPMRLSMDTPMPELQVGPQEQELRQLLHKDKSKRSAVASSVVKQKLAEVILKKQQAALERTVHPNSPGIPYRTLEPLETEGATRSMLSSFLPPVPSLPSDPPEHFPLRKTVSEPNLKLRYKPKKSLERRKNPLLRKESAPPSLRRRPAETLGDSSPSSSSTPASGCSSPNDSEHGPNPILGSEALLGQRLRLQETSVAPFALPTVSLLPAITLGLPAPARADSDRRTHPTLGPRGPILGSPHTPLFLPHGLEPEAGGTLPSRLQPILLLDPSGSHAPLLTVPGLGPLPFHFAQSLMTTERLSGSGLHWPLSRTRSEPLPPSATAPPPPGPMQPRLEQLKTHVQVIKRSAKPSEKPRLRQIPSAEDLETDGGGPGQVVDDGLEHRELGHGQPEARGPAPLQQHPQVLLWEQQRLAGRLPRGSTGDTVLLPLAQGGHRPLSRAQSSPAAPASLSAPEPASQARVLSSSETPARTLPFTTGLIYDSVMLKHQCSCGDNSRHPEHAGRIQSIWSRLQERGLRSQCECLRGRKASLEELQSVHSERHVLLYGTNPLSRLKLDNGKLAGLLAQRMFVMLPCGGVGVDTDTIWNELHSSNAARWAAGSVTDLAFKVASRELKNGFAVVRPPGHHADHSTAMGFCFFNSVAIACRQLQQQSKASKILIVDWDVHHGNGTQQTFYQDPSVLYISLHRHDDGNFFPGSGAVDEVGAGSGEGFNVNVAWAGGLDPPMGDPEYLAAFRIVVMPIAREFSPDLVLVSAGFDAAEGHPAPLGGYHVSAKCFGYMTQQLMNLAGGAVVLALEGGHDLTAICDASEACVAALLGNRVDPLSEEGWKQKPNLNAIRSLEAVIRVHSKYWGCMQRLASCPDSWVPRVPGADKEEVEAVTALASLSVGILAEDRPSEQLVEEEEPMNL

Histone deacetylase 9 = Histone deacetylase 9 (Homo sapiens, UniProt Q9UKV0); experiment: Inhibition of HDAC9
Cytochrome P450 3A4 = Cytochrome P450 3A4 (Homo sapiens, UniProt P08684); experiment: Inhibition of CYP3A4; assay type: ADME
Cytochrome P450 2D6 = Cytochrome P450 2D6 (Homo sapiens, UniProt P10635); experiment: Inhibition of CYP2D6; assay type: ADME
[5] = Metabolic stability in human liver microsomes assessed as compound remaining at 0.5 mg after 15 mins; assay type: ADME, Microsome; settings: read-out: Stability

Histone deacetylase 9, sequence (Q9UKV0 whole entry): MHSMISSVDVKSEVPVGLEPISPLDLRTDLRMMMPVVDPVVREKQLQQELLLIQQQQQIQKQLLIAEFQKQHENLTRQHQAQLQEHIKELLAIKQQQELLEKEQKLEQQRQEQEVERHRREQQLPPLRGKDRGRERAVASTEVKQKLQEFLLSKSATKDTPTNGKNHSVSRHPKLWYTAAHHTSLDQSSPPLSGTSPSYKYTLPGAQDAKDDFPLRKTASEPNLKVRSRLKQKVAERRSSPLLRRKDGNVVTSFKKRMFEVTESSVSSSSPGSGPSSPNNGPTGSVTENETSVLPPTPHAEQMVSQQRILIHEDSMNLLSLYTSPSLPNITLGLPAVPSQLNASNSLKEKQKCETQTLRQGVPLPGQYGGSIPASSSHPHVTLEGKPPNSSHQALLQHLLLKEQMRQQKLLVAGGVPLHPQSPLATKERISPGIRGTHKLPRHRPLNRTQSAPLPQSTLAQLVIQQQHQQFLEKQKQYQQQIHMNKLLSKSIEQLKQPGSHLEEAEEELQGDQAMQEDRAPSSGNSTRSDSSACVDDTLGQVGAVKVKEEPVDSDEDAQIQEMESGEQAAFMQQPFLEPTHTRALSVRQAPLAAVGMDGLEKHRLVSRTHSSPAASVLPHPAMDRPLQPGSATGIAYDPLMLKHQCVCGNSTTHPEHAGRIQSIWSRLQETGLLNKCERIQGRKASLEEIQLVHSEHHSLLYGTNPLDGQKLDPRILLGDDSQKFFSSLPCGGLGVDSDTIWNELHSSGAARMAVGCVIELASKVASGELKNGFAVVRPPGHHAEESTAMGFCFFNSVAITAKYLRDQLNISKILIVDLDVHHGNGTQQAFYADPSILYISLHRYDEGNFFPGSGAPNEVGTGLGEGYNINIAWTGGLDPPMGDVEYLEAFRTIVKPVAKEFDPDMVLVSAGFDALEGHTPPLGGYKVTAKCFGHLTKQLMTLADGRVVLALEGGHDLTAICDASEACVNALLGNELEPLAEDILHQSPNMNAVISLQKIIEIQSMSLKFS
Histone deacetylase 2, sequence (Q92769 whole entry): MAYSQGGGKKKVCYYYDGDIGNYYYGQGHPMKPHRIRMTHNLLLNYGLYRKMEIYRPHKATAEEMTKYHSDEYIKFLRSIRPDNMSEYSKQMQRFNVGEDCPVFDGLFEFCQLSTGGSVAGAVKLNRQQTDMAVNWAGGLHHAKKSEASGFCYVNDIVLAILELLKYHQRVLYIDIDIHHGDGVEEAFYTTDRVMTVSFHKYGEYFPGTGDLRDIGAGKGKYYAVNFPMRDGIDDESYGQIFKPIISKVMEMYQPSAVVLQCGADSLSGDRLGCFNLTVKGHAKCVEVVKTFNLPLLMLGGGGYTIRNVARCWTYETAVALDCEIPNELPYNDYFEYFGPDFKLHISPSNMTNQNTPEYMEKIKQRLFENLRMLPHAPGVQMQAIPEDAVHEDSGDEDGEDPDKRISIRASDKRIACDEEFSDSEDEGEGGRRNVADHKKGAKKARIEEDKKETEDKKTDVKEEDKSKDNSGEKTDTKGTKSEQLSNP
Histone deacetylase 3, sequence (O15379 whole entry): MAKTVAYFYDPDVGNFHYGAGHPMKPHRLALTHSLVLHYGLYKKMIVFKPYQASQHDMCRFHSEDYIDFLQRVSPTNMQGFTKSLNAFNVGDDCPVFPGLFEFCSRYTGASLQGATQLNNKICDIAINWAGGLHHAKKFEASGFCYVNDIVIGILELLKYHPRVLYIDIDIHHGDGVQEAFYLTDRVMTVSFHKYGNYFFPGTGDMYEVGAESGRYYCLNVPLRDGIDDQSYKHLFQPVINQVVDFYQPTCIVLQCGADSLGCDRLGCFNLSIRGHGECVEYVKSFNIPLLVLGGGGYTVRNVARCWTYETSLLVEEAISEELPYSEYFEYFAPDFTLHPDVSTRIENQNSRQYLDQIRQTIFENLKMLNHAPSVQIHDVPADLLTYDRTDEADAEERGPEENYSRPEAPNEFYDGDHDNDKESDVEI
Histone deacetylase 5, sequence (Q9UQL6 whole entry): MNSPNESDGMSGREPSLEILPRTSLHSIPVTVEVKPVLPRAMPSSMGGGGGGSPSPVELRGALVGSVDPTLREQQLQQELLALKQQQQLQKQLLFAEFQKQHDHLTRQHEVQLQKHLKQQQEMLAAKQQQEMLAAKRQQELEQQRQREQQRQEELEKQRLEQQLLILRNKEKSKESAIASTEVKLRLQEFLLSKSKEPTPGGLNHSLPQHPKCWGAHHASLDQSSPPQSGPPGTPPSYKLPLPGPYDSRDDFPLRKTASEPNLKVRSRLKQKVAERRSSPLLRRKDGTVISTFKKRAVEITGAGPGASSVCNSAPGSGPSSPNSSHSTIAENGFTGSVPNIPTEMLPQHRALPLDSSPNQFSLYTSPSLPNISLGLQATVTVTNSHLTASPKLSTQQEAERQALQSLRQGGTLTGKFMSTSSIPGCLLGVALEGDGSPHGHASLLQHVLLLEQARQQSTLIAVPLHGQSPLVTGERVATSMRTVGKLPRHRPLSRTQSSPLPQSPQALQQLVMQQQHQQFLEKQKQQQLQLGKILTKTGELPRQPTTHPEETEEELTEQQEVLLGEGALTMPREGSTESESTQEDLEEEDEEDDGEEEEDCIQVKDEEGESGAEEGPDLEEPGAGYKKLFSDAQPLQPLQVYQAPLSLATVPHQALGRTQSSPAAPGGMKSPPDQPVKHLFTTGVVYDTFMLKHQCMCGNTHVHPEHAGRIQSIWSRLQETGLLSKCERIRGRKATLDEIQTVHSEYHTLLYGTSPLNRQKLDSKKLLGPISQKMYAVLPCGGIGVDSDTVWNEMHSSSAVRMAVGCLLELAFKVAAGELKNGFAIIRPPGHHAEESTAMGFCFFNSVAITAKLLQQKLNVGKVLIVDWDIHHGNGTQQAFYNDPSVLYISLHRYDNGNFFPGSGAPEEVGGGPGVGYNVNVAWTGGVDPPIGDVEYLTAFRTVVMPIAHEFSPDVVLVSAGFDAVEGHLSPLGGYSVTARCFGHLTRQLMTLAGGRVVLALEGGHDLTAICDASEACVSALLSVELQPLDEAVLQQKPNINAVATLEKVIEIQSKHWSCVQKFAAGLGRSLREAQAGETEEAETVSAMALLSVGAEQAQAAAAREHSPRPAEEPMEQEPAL
Histone deacetylase 1, sequence (Q13547 whole entry): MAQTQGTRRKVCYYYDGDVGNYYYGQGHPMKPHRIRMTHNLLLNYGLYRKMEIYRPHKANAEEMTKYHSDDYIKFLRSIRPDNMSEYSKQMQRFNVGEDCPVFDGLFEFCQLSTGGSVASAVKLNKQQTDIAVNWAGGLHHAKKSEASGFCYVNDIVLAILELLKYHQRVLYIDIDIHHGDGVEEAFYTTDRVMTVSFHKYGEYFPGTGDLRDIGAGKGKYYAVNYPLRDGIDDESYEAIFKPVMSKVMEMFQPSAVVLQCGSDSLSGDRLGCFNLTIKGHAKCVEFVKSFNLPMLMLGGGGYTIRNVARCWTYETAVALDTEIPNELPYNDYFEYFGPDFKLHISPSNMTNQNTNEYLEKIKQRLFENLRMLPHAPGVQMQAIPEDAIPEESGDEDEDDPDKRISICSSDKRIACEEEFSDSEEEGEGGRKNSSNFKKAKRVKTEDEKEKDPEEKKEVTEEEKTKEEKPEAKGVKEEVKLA
Cytochrome P450 3A4, sequence (P08684 whole entry): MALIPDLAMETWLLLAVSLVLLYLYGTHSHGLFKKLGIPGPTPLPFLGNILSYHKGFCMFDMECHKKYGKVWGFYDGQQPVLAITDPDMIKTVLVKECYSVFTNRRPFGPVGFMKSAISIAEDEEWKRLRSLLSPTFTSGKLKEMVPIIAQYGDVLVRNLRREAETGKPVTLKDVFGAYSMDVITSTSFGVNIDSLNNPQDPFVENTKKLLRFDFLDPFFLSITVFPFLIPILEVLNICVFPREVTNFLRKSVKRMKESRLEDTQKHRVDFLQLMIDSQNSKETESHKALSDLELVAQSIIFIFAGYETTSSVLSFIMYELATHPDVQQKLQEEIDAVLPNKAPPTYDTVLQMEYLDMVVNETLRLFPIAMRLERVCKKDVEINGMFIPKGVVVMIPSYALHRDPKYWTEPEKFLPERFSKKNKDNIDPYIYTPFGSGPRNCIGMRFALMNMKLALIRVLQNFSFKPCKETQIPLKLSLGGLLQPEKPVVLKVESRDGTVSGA
Cytochrome P450 2D6, sequence (P10635 whole entry): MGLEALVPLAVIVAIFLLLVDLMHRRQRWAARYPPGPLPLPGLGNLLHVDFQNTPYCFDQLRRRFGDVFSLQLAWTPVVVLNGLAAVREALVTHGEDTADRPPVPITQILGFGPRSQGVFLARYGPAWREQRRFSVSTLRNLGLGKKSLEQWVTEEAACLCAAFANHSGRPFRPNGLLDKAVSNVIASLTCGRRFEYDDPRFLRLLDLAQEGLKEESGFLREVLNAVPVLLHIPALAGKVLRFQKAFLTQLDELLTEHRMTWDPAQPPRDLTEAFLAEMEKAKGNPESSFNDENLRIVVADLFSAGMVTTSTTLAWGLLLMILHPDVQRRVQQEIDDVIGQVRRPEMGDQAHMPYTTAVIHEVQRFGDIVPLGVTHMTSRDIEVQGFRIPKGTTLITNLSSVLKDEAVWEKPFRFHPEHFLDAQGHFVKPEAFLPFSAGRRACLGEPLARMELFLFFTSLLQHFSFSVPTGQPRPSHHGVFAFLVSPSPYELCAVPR

pIC50 [1]: 6.00
pIC50 [2]: < 3.52
Activity [3]: Dose-dependent effect
inhibition [4]: Dose-dependent effect
pIC50 (Histone deacetylase 1): < 4.52
pIC50 (Histone deacetylase 2): < 4.52
pIC50 (Histone deacetylase 3): < 4.52
pIC50 (Histone deacetylase 5): < 4.52
pIC50 (Histone deacetylase 7): < 4.52
pIC50 (Histone deacetylase 9): < 4.52
pIC50 (Cytochrome P450 3A4): < 5.00
pIC50 (Cytochrome P450 2D6): < 5.00
remaining at 0.25 h [5]: 64%
Compound: NC(=O)c1ccccc1Nc1cccc(OCCc2ccccc2)c1
